Measurements taken from ChEMBL document CHEMBL1949587 (Bioorg Med Chem, 2012).
Activity calls are given as the source filed them. The rule behind the calls is not given here.

Legend:
HUVEC = test: Antiangiogenic activity in HUVEC assessed as inhibition of VEGF-induced cell proliferation after 4 days; format: functional, cell-based; conditions: Homo sapiens, 96 h
Method in brief: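 HUVECs maintained in RPMI1640 with 10% FCS, 50 μg/mL heparin and ECGS, then seeded at 3000 cells/well in RPMI1640 with 5% FCS and 20 ng/mL VEGF, with compound at serially diluted concentrations. Incubated at 37 °C, 5% CO₂. Read-out is Cell Counting Kit-8, absorbance at 450 nm. Inhibition = (1−T/C)×100 against untreated control.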

[1] = molecular target: Vascular endothelial growth factor receptor 2 (Homo sapiens, UniProt P35968); test: Inhibition of VEGFR2
Sequence of Vascular endothelial growth factor receptor 2 (P35968 whole entry): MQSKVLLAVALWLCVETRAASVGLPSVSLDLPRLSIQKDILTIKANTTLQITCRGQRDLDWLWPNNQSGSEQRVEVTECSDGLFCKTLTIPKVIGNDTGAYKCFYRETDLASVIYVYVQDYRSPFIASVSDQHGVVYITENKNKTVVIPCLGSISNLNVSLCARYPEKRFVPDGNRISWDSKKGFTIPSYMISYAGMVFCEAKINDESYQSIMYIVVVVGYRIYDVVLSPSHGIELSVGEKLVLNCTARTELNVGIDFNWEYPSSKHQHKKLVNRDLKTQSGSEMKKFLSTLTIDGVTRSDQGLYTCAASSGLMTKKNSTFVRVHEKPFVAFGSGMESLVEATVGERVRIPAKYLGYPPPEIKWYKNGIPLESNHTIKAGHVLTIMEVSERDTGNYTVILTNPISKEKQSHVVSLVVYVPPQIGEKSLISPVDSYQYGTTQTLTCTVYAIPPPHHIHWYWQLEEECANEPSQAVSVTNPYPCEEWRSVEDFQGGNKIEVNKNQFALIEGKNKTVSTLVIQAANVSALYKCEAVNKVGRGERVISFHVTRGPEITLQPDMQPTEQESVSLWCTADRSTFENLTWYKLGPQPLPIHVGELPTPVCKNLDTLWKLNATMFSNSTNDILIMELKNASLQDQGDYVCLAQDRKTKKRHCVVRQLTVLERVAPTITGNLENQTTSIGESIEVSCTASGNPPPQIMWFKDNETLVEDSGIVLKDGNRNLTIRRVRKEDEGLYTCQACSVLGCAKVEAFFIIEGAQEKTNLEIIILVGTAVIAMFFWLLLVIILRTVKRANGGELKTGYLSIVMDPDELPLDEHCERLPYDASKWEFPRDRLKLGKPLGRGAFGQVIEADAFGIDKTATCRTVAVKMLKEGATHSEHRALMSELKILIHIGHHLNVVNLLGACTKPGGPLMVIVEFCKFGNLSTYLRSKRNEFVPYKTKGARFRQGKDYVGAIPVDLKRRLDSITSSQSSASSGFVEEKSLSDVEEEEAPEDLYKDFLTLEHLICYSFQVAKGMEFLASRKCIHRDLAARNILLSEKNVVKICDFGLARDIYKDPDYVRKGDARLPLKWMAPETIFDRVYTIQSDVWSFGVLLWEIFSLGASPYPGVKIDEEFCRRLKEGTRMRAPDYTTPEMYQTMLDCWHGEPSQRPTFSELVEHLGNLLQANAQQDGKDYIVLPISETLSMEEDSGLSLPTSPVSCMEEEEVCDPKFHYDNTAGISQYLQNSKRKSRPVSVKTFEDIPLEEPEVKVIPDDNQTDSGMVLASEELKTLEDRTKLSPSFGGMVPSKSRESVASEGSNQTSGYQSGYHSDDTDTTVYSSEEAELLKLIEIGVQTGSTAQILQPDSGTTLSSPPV

Calu-6 [2] = test: Antiangiogenic activity in human Calu6 cells xenografted in BALB/c mouse assessed as microvessel density reduction at 1 to 10 mg/kg, po qd for 11 days measured 24 hrs after last postdose by immunohistochemical staining method; format: functional, organism-based
Method in brief: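 Female Balb/c nude mice given Calu-6 cells s.c. in the flank, 5.0×10⁶ cells per mouse. Dosing was oral, once daily for 11 days, starting once tumors reached 150 mm³. Tumors taken 24 h after the last dose and frozen-sectioned from the mid-portion. Vessels stained with anti-mouse CD31 and counted by image analysis. Density decrease expressed against control.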

[3] = Cmax in nude mouse at 30 mg/kg, po by LC-MS/MS analysis; format: ADME, organism-based; set-up: dose 30 mg/kg, route oral; conditions: in vivo
Method in brief: (§1)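 Female nude mice given single oral dose in DMSO/Cremophor EL/1% Tween 80 (1:1:8 v/v/v) by stomach sonde. Blood taken at 30 min, 1, 2, 4, 7 and 24 h (n = 2/time point). Plasma precipitated with CH3CN/MeOH plus internal standard, filtered, measured by LC-MS/MS (LLOQ 20 ng/mL). Parameters by non-compartmental analysis; CL given as CL/F.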

HT-29 = test: Antiproliferative activity against human HT-29 cells assessed as cell growth inhibition; format: cell-based
[4] = Cytotoxicity in fibroblast cells assessed as morphological change at 4 to 20 uM; format: cell-based
[5] = Antiproliferative activity against human KPL4 cells assessed as cell growth inhibition; format: cell-based
Focal adhesion kinase 1 = Focal adhesion kinase 1 (Homo sapiens, UniProt Q05397); test: Inhibition of FAK
[6] = Antiproliferative activity against human KG1a cells assessed as cell growth inhibition; format: cell-based; conditions: KG-1a
MKN-28 = test: Antiproliferative activity against human MKN28 cells assessed as cell growth inhibition; format: cell-based
A549 = test: Antiproliferative activity against human A549 cells assessed as cell growth inhibition; format: cell-based
[7] = molecular target: Insulin-like growth factor 1 receptor (Homo sapiens, UniProt P08069); test: Inhibition of IGF1R
Huh-7 = test: Antiproliferative activity against human HuH7 cells assessed as cell growth inhibition; format: cell-based
NCI-H460 [8] = test: Antiproliferative activity against human NCI-H460 cells assessed as cell growth inhibition; format: cell-based
Ephrin type-A receptor 2 = Ephrin type-A receptor 2 (Homo sapiens, UniProt P29317); test: Inhibition of EPHA2
NCI-H460 [9] = test: Antiproliferative activity against PTX-resistant human NCI-H460 cells assessed as cell growth inhibition; format: cell-based
[10] = Antiproliferative activity against human IGROV1/T8 cells assessed as cell growth inhibition; format: cell-based; conditions: IGROV-1
[11] = Antiproliferative activity against human COLO320DM cells assessed as cell growth inhibition; format: cell-based; conditions: COLO 320DM
CWR22R = test: Antiproliferative activity against human 22Rv1 cells assessed as cell growth inhibition; format: cell-based
MCF7 = test: Antiproliferative activity against human MCF7 cells assessed as cell growth inhibition; format: cell-based
[12] = Antiproliferative activity against human MDA-MB-435S cells assessed as cell growth inhibition; format: cell-based
[13] = molecular target: Cyclin-dependent kinase 1 (Homo sapiens, UniProt P06493); test: Inhibition of CDK1
DLD-1 = test: Antiproliferative activity against human DLD1 cells assessed as cell growth inhibition; format: cell-based
MDA-MB-231 = test: Antiproliferative activity against human MDA-MB-231 cells assessed as cell growth inhibition; format: cell-based
WiDr = test: Antiproliferative activity against human WiDr cells assessed as cell growth inhibition; format: cell-based
HCT-15 = test: Antiproliferative activity against human HCT15 cells assessed as cell growth inhibition; format: cell-based
COLO 205 = test: Antiproliferative activity against human COLO205 cells assessed as cell growth inhibition; format: cell-based
[14] = molecular target: Proto-oncogene tyrosine-protein kinase Src (Homo sapiens, UniProt P12931); test: Inhibition of Src
MKN-45 = test: Antiproliferative activity against human MKN45 cells assessed as cell growth inhibition; format: cell-based
[15] = Half life in nude mouse at 30 mg/kg, po by LC-MS/MS analysis; format: ADME, organism-based; set-up: dose 30 mg/kg, route oral; conditions: in vivo; method in brief: as §1
[16] = molecular target: Tyrosine-protein kinase Yes (Homo sapiens, UniProt P07947); test: Inhibition of YES
Sequence of Tyrosine-protein kinase Yes (P07947 whole entry): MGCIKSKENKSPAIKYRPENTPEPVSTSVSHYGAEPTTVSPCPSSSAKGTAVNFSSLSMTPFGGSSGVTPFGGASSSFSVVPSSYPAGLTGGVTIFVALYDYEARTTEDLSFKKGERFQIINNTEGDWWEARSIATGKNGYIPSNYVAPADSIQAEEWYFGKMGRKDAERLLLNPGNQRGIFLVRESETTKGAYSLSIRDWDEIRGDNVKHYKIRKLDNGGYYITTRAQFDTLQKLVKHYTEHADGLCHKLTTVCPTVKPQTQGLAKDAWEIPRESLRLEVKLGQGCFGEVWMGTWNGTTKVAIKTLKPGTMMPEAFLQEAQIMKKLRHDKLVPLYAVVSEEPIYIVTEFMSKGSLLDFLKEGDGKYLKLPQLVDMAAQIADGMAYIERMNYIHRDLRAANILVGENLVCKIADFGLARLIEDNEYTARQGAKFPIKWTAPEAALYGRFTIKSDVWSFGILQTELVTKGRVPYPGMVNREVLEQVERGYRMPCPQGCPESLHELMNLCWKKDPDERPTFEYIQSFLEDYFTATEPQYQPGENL

CCRF-CEM = test: Antiproliferative activity against human CCRF-CEM cells assessed as cell growth inhibition; format: cell-based
T47D = test: Antiproliferative activity against human T47D cells assessed as cell growth inhibition; format: cell-based
[17] = molecular target: Tyrosine-protein kinase Fyn (Homo sapiens, UniProt P06241); test: Inhibition of Fyn
Insulin receptor = Insulin receptor (Homo sapiens, UniProt P06213); test: Inhibition of INSR
Sequence of Insulin receptor (P06213 28-758 limits assumed): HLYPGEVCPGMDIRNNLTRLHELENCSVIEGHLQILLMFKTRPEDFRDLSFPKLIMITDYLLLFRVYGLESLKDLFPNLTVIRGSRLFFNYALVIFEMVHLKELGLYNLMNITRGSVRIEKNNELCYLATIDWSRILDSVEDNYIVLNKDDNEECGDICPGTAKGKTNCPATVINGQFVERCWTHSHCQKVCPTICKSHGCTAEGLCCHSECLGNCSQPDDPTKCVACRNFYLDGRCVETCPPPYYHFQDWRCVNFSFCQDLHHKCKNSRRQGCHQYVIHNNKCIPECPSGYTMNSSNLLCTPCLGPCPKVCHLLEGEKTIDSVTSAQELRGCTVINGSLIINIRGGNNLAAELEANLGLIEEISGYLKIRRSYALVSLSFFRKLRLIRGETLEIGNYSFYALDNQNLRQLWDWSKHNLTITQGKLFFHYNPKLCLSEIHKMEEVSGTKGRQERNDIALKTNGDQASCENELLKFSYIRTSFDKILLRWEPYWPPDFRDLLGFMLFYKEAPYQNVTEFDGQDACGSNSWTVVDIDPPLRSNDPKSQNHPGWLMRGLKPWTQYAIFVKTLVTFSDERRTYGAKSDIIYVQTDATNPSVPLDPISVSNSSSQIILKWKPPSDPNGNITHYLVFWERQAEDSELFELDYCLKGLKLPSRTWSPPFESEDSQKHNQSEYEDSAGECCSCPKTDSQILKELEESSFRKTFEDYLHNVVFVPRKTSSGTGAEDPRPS
Sequence of Insulin receptor (P06213 763-1382 limits assumed): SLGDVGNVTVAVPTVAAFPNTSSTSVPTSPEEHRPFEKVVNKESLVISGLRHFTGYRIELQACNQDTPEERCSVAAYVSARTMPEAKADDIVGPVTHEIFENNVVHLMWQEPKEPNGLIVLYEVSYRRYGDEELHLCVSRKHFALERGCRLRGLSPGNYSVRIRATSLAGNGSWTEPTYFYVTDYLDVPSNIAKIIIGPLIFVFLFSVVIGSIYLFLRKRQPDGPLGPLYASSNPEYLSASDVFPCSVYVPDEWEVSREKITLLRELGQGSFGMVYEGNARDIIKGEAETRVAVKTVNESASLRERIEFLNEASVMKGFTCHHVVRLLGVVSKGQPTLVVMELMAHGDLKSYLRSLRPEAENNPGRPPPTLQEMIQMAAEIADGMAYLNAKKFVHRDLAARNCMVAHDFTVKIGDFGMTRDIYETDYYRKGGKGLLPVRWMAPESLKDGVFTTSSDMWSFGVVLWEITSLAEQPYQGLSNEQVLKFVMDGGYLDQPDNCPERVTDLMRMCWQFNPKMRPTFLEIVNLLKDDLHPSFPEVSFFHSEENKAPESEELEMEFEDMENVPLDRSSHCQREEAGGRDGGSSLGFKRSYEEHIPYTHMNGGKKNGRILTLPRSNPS

[18] = AUC (0 to 24 hrs) in nude mouse at 30 mg/kg, po by LC-MS/MS analysis; format: ADME, organism-based; set-up: time < 24 hr, dose 30 mg/kg, route oral; conditions: plasma
[19] = Antiproliferative activity against human 10C9 cells assessed as cell growth inhibition; format: cell-based
[20] = Antiproliferative activity against human JOK1 cells assessed as cell growth inhibition; format: cell-based
HCT-116 = test: Antiproliferative activity against human HCT116 cells; format: cell-based
Mus musculus = test: Toxicity in human Calu6 cells xenografted BALB/c mouse assessed as body weight change at 1 to 10 mg/kg, po qd for 11 days; format: organism-based, Calu-6; set-up: dose 1-10 mg/kg, route oral; conditions: in vivo, 264 h
Method in brief: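 Calu-6 xenografts (5.0 × 10⁶ cells s.c., female Balb/c nude mice). Once tumors reached 150 mm³, oral dosing once daily for 11 days at 1, 3 and 10 mg/kg. Body weight change recorded as percent over the treatment period.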

[21] = Inhibition of PDGFR
[22] = molecular target: Cyclin-dependent kinase 2 (Homo sapiens, UniProt P24941); test: Inhibition of CDK2
K562 = test: Antiproliferative activity against human K562 cells assessed as cell growth inhibition; format: cell-based
[23] = Antiproliferative activity against human Huh1 cells assessed as cell growth inhibition; format: cell-based; conditions: HuH-1
[24] = molecular target: Leukocyte tyrosine kinase receptor (Homo sapiens, UniProt P29376); test: Inhibition of LTK
Sequence of Leukocyte tyrosine kinase receptor (P29376 whole entry, the tested form may be a part): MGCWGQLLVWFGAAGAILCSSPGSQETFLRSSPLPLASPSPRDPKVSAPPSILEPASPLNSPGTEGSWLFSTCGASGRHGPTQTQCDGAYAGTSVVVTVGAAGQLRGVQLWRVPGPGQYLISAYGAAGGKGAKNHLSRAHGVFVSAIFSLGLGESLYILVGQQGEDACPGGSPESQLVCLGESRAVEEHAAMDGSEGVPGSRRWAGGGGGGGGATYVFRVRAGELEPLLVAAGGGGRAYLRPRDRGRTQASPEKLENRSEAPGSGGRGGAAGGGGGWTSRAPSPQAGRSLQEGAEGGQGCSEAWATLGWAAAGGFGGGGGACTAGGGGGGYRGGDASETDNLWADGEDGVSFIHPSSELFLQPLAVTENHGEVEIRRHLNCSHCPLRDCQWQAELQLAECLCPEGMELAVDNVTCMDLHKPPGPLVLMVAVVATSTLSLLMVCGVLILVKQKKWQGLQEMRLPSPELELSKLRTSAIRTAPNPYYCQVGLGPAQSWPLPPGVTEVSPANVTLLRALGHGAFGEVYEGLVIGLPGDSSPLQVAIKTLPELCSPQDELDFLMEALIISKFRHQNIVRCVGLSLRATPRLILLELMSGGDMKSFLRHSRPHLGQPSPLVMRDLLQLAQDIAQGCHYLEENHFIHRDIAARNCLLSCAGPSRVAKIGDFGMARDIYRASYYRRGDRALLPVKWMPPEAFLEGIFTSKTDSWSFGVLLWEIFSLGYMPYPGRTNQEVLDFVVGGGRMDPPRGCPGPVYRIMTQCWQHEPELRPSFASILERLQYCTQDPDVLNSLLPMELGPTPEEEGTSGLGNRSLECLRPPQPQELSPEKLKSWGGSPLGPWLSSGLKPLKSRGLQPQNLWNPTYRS

[25] = molecular target: Epithelial discoidin domain-containing receptor 1 (Homo sapiens, UniProt Q08345); test: Inhibition of DDR1
Sequence of Epithelial discoidin domain-containing receptor 1 (Q08345 whole entry, the tested form may be a part): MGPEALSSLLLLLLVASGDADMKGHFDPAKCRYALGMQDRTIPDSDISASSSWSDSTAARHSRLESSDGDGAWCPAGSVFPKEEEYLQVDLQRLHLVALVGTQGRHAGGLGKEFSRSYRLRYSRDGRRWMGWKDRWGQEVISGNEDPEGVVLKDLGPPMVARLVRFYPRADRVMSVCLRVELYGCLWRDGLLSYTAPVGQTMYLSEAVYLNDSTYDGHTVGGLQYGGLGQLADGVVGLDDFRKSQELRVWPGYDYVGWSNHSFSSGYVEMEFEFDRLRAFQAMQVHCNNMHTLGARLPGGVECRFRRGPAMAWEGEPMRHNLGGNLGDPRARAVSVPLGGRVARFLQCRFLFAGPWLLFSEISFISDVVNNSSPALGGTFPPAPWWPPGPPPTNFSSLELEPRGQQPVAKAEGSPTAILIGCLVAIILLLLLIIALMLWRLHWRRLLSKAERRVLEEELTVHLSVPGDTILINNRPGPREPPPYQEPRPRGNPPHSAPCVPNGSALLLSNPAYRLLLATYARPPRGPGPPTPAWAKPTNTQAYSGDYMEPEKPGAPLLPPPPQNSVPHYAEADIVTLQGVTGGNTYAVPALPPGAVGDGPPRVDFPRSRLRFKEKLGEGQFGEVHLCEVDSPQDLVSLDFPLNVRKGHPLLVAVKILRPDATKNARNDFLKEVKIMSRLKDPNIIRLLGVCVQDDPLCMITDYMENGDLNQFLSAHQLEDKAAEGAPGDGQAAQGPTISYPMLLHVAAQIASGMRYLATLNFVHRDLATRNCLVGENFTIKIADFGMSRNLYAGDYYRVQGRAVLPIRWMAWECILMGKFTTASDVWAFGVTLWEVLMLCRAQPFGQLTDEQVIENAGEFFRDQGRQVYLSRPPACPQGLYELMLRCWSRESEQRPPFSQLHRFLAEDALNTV

Calu-6 [26] = test: Antiproliferative activity against human Calu6 cells assessed as cell growth inhibition; format: cell-based
CEM/C2 = test: Antiproliferative activity against human CEM/C2 cells assessed as cell growth inhibition; format: cell-based
QG-56 = test: Antiproliferative activity against human QG56 cells assessed as cell growth inhibition; format: cell-based

COc1ccc(C(=O)NC[C@H](O)CO)cc1/C=C/c1ccc(Cl)cc1
IC50 (HUVEC): 0.25 µM | IC50 [1]: > 50 µM | Activity (Calu-6 [2]): Active | Cmax [3]: 9.37 µg/mL | IC50 (HT-29): 16 µM | Activity [4]: Non-toxic | IC50 [5]: 15 µM | IC50 (Focal adhesion kinase 1): > 50 µM | IC50 [6]: 20 µM | IC50 (MKN-28): 23 µM | IC50 (A549): 18 µM | IC50 [7]: > 50 µM | IC50 (Huh-7): 27 µM | IC50 (NCI-H460 [8]): 24 µM | IC50 (Ephrin type-A receptor 2): > 50 µM | IC50 (NCI-H460 [9]): 30 µM | IC50 [10]: 12 µM | IC50 [11]: 61 µM | IC50 (CWR22R): 21 µM | IC50 (MCF7): 63 µM | IC50 [12]: 69 µM | IC50 [13]: > 50 µM | IC50 (DLD-1): 28 µM | IC50 (MDA-MB-231): 38 µM | IC50 (WiDr): 15 µM | IC50 (HCT-15): 29 µM | IC50 (COLO 205): 18 µM | IC50 [14]: > 50 µM | IC50 (MKN-45): 26 µM | half-life [15]: 8.5 h | IC50 [16]: > 50 µM | IC50 (CCRF-CEM): 30 µM | IC50 (T47D): 7.2 µM | IC50 [17]: > 50 µM | IC50 (Insulin receptor): > 50 µM | AUC(0-t) at 24 h [18]: 90.2 µg·h/mL | IC50 [19]: 50 µM | IC50 [20]: 38 µM | IC50 (HCT-116): 21 µM | Activity (Mus musculus): Non-toxic | IC50 [21]: > 50 µM | IC50 [22]: > 50 µM | IC50 (K562): 36 µM | IC50 [23]: 30 µM | IC50 [24]: > 50 µM | IC50 [25]: > 50 µM | IC50 (Calu-6 [26]): 54 µM | IC50 (CEM/C2): 30 µM | IC50 (QG-56): 21 µM

COc1ccc(C(=O)NC[C@@H](O)CO)cc1/C=C/c1ccc(Cl)cc1
IC50 (HUVEC): 0.48 µM | IC50 [1]: > 50 µM | Activity (Calu-6 [2]): Active | Cmax [3]: 8.27 µg/mL | IC50 (HT-29): 10 µM | Activity [4]: Non-toxic | IC50 [5]: 4.9 µM | IC50 (Focal adhesion kinase 1): > 50 µM | IC50 [6]: 17 µM | IC50 (MKN-28): 15 µM | IC50 (A549): 13 µM | IC50 [7]: > 50 µM | IC50 (Huh-7): 29 µM | IC50 (NCI-H460 [8]): 15 µM | IC50 (Ephrin type-A receptor 2): > 50 µM | IC50 (NCI-H460 [9]): 19 µM | IC50 [10]: 9.5 µM | IC50 [11]: 46 µM | IC50 (CWR22R): 8.6 µM | IC50 (MCF7): 65 µM | IC50 [12]: 74 µM | IC50 [13]: > 50 µM | IC50 (DLD-1): 19 µM | IC50 (MDA-MB-231): 39 µM | IC50 (WiDr): 7 µM | IC50 (HCT-15): 20 µM | IC50 (COLO 205): 18 µM | IC50 [14]: > 50 µM | IC50 (MKN-45): 5.7 µM | half-life [15]: 7.8 h | IC50 [16]: > 50 µM | IC50 (CCRF-CEM): 20 µM | IC50 (T47D): 4.5 µM | IC50 [17]: > 50 µM | IC50 (Insulin receptor): > 50 µM | AUC(0-t) at 24 h [18]: 86.4 µg·h/mL | IC50 [19]: 38 µM | IC50 [20]: 31 µM | IC50 (HCT-116): 13 µM | Activity (Mus musculus): Non-toxic | IC50 [21]: > 50 µM | IC50 [22]: > 50 µM | IC50 (K562): 29 µM | IC50 [23]: 30 µM | IC50 [24]: > 50 µM | IC50 [25]: > 50 µM | IC50 (Calu-6 [26]): 40 µM | IC50 (CEM/C2): 30 µM | IC50 (QG-56): 23 µM
